ChEMBL document CHEMBL2396601, “Synthesis and antiprotozoal activity of dicationic m-terphenyl and 1,3-dipyridylbenzene derivatives” (J Med Chem, 2013)
Activity calls are given as the source filed them. The calls are words filed in the database; no cut-off is given here.

System: not listed separately
Test: Selectivity index, ratio of IC50 for rat L6 cells to IC50 for Plasmodium falciparum K1
Type: toxicity, cell-based
Conditions: L6 cells, read-out: Ratio IC50
Outline: (§1)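 Selectivity index is IC50 against L6 rat myoblast cells divided by IC50 against the named parasite.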

SMILES	selectivity ratio
N=C(Nc1ccc(-c2cccc(-c3cccc(NC(=N)c4ccccc4)c3)c2)cc1)c1ccccc1	66
N=C(Nc1cccc(-c2cc(Cl)cc(-c3cccc(NC(=N)c4ccccc4)c3)c2)c1)c1ccccc1	58
CC(C)Oc1cc(NC(=N)c2ccccn2)ccc1-c1cc(Cl)cc(-c2ccccc2)c1	< 1
CC(C)Oc1ccc(NC(=N)c2ccccn2)cc1-c1cc(Cl)cc(-c2ccccc2)c1	1
Cl.Cl.N=C(N)c1ccc(-c2cccc(-c3ccc(C(=N)N)nc3)c2)cn1	1480

System: Trypanosoma cruzi
Test: Antiprotozoal activity against intracellular amastigote form of Trypanosoma cruzi Tulahuen C2C4 expressing LacZ infected in rat L6 cells after 48 hrs
Type: functional, organism-based
Conditions: Tulahuen C2C4, L6, 48 h
Outline: (§2)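 Uses T. b. rhodesiense STIB900, T. cruzi Tulahuen C2C4 LacZ intracellular amastigotes, or L6 rat myoblasts depending on line.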

SMILES	IC50 [nM]
N=C(Nc1ccc(-c2cccc(-c3cccc(NC(=N)c4ccccc4)c3)c2)cc1)c1ccccc1	2140
N=C(Nc1cccc(-c2cc(Cl)cc(-c3cccc(NC(=N)c4ccccc4)c3)c2)c1)c1ccccc1	2090
CC(C)Oc1cc(NC(=N)c2ccccn2)ccc1-c1cc(Cl)cc(-c2ccccc2)c1	4180
CC(C)Oc1ccc(NC(=N)c2ccccn2)cc1-c1cc(Cl)cc(-c2ccccc2)c1	2980
Cl.Cl.N=C(N)c1ccc(-c2cccc(-c3ccc(C(=N)N)nc3)c2)cn1	43400

System: L6
Test: Cytotoxicity against rat L6 cells after 72 hrs by Alamar Blue assay
Type: cell-based
Conditions: L6, 72 h
Outline: as §2

SMILES	IC50 [nM]
N=C(Nc1ccc(-c2cccc(-c3cccc(NC(=N)c4ccccc4)c3)c2)cc1)c1ccccc1	2520
N=C(Nc1cccc(-c2cc(Cl)cc(-c3cccc(NC(=N)c4ccccc4)c3)c2)c1)c1ccccc1	4100
CC(C)Oc1cc(NC(=N)c2ccccn2)ccc1-c1cc(Cl)cc(-c2ccccc2)c1	9690
CC(C)Oc1ccc(NC(=N)c2ccccn2)cc1-c1cc(Cl)cc(-c2ccccc2)c1	3770
Cl.Cl.N=C(N)c1ccc(-c2cccc(-c3ccc(C(=N)N)nc3)c2)cn1	22300

System: Trypanosoma brucei rhodesiense
Test: Antiprotozoal activity against Trypanosoma brucei rhodesiense STIB900 infected in NMRI mouse assessed as reduction of parasitemia relapse at 5 mg/kg, ip
Type: functional, organism-based
Parameters: dose 5 mg/kg
Conditions: not given
Outline: (§3)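 Mouse model of acute (early) stage HAT with T. b. rhodesiense STIB900, groups of 4 mice. Amidines dosed intraperitoneally, 4 daily doses of 5 mg/kg or single doses; prodrugs dosed orally, 4 daily doses of 25 mg/kg. Cure means survival to 60 days after infection with no parasitemia relapse. Mean survival days counts all mice, with cured mice scored as >60 days.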

SMILES	Activity
Cl.Cl.N=C(N)c1ccc(-c2cccc(-c3ccc(C(=N)N)nc3)c2)cn1	Active

System: Leishmania amazonensis
Test: Antiprotozoal activity against intracellular amastigote form of Leishmania amazonensis infected in CD1 mouse macrophages after 72 hrs by […]
Type: functional, organism-based
Conditions: not given

SMILES	IC50 [nM]
N=C(Nc1ccc(-c2cccc(-c3cccc(NC(=N)c4ccccc4)c3)c2)cc1)c1ccccc1	907
N=C(Nc1cccc(-c2cc(Cl)cc(-c3cccc(NC(=N)c4ccccc4)c3)c2)c1)c1ccccc1	2430
CC(C)Oc1cc(NC(=N)c2ccccn2)ccc1-c1cc(Cl)cc(-c2ccccc2)c1	933
CC(C)Oc1ccc(NC(=N)c2ccccn2)cc1-c1cc(Cl)cc(-c2ccccc2)c1	1880

System: Trypanosoma brucei rhodesiense
Test: Antiprotozoal activity against Trypanosoma brucei rhodesiense STIB900 infected in NMRI mouse assessed as host mean survival days at 5 mg/kg, ip qd for 4 days
Type: functional
Conditions: route intraperitoneal
Outline: (§4)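 Acute-stage HAT mouse model infected with STIB900. Cure means survival to 60 days after infection with no parasitemia relapse. Mean survival days are counted from infection and use every mouse: relapsed mice, plus cured mice entered as >60 days.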

SMILES	MSD [days]
Cl.Cl.N=C(N)c1ccc(-c2cccc(-c3ccc(C(=N)N)nc3)c2)cn1	>60

System: not listed separately
Test: Selectivity index, ratio of IC50 for rat L6 cells to IC50 for Trypanosoma brucei rhodesiense STIB900
Type: toxicity, cell-based
Conditions: L6 cells, read-out: Ratio IC50
Outline: as §1

SMILES	selectivity ratio
N=C(Nc1ccc(-c2cccc(-c3cccc(NC(=N)c4ccccc4)c3)c2)cc1)c1ccccc1	4
N=C(Nc1cccc(-c2cc(Cl)cc(-c3cccc(NC(=N)c4ccccc4)c3)c2)c1)c1ccccc1	8
CC(C)Oc1cc(NC(=N)c2ccccn2)ccc1-c1cc(Cl)cc(-c2ccccc2)c1	< 1
CC(C)Oc1ccc(NC(=N)c2ccccn2)cc1-c1cc(Cl)cc(-c2ccccc2)c1	< 1
Cl.Cl.N=C(N)c1ccc(-c2cccc(-c3ccc(C(=N)N)nc3)c2)cn1	3720

System: Trypanosoma brucei rhodesiense
Test: Antiprotozoal activity against Trypanosoma brucei rhodesiense STIB900 infected in NMRI mouse assessed as host mean survival days at 5 mg/kg, ip
Type: functional
Conditions: route intraperitoneal
Outline: as §4

SMILES	MSD [days]
Cl.Cl.N=C(N)c1ccc(-c2cccc(-c3ccc(C(=N)N)nc3)c2)cn1	>60

System: Trypanosoma brucei rhodesiense
Test: Antiprotozoal activity against Trypanosoma brucei rhodesiense STIB900 infected in NMRI mouse assessed as reduction of parasitemia relapse at 5 mg/kg, ip qd for 4 days
Type: functional, organism-based
Parameters: dose 5 mg/kg
Conditions: not given
Outline: as §3

SMILES	Activity
Cl.Cl.N=C(N)c1ccc(-c2cccc(-c3ccc(C(=N)N)nc3)c2)cn1	Active

System: Plasmodium falciparum
Test: Antiprotozoal activity against chloroquine-resistant Plasmodium falciparum K1 after 48 hrs by [3H]-hypoxanthine incorporation assay
Type: functional, organism-based
Conditions: Plasmodium falciparum, K1

SMILES	IC50 [nM]
N=C(Nc1ccc(-c2cccc(-c3cccc(NC(=N)c4ccccc4)c3)c2)cc1)c1ccccc1	38
N=C(Nc1cccc(-c2cc(Cl)cc(-c3cccc(NC(=N)c4ccccc4)c3)c2)c1)c1ccccc1	71
CC(C)Oc1cc(NC(=N)c2ccccn2)ccc1-c1cc(Cl)cc(-c2ccccc2)c1	> 10000
CC(C)Oc1ccc(NC(=N)c2ccccn2)cc1-c1cc(Cl)cc(-c2ccccc2)c1	3080
Cl.Cl.N=C(N)c1ccc(-c2cccc(-c3ccc(C(=N)N)nc3)c2)cn1	15

System: not listed separately
Test: Selectivity index, ratio of IC50 for rat L6 cells to IC50 for Trypanosoma cruzi Tulahuen C2C4
Type: toxicity, cell-based
Conditions: read-out: Ratio IC50
Outline: as §1

SMILES	selectivity ratio
N=C(Nc1ccc(-c2cccc(-c3cccc(NC(=N)c4ccccc4)c3)c2)cc1)c1ccccc1	1
N=C(Nc1cccc(-c2cc(Cl)cc(-c3cccc(NC(=N)c4ccccc4)c3)c2)c1)c1ccccc1	2
CC(C)Oc1cc(NC(=N)c2ccccn2)ccc1-c1cc(Cl)cc(-c2ccccc2)c1	2
CC(C)Oc1ccc(NC(=N)c2ccccn2)cc1-c1cc(Cl)cc(-c2ccccc2)c1	1
Cl.Cl.N=C(N)c1ccc(-c2cccc(-c3ccc(C(=N)N)nc3)c2)cn1	< 1

System: Trypanosoma brucei rhodesiense
Test: Antiprotozoal activity against Trypanosoma brucei rhodesiense STIB900 after 72 hrs by Alamar Blue assay
Type: functional, organism-based
Conditions: Trypanosoma brucei, STIB900, 72 h
Outline: as §2

SMILES	IC50 [nM]
N=C(Nc1ccc(-c2cccc(-c3cccc(NC(=N)c4ccccc4)c3)c2)cc1)c1ccccc1	635
N=C(Nc1cccc(-c2cc(Cl)cc(-c3cccc(NC(=N)c4ccccc4)c3)c2)c1)c1ccccc1	533
CC(C)Oc1cc(NC(=N)c2ccccn2)ccc1-c1cc(Cl)cc(-c2ccccc2)c1	32400
CC(C)Oc1ccc(NC(=N)c2ccccn2)cc1-c1cc(Cl)cc(-c2ccccc2)c1	12300
Cl.Cl.N=C(N)c1ccc(-c2cccc(-c3ccc(C(=N)N)nc3)c2)cn1	6

System: not listed separately
Test: Selectivity index, ratio of IC50 for rat L6 cells to IC50 for Leishmania amazonensis
Type: toxicity, cell-based
Conditions: read-out: Ratio IC50
Outline: as §1

SMILES	selectivity ratio
N=C(Nc1ccc(-c2cccc(-c3cccc(NC(=N)c4ccccc4)c3)c2)cc1)c1ccccc1	3
N=C(Nc1cccc(-c2cc(Cl)cc(-c3cccc(NC(=N)c4ccccc4)c3)c2)c1)c1ccccc1	2
CC(C)Oc1cc(NC(=N)c2ccccn2)ccc1-c1cc(Cl)cc(-c2ccccc2)c1	10
CC(C)Oc1ccc(NC(=N)c2ccccn2)cc1-c1cc(Cl)cc(-c2ccccc2)c1	2
